Data set [1] is filed under the species Cavia porcellus. As to the kind of experiment: The agonist potency in the guinea pig ileal longitudinal muscle preparation (GPI) was determined relative to morphine as control. The class given is functional, Muscle tissue.
Data set [2] is filed under the species Cavia porcellus. As to the kind of experiment: (§1) Compound was tested for persistent effect, percent inhibition of twitch that is not reversed by >=20 washings following 30 -min incubation at 200 nM. Type of data set: functional.
Data set [3] is filed under the species Mus musculus. As to the kind of experiment: The agonist potency was assessed by measuring the inhibition of contraction at a single concentration (30 nM). Type of data set: functional.
Data set [4] deals with Mu-type opioid receptor (Mus musculus) (UniProt P42866). Description: Irreversible antagonist activity at mouse vas deferens mu receptor against DADLE after 30 min at 200 nM. The class given is functional, tissue-based.
Chain of Mu-type opioid receptor (Mus musculus) (P42866 whole entry): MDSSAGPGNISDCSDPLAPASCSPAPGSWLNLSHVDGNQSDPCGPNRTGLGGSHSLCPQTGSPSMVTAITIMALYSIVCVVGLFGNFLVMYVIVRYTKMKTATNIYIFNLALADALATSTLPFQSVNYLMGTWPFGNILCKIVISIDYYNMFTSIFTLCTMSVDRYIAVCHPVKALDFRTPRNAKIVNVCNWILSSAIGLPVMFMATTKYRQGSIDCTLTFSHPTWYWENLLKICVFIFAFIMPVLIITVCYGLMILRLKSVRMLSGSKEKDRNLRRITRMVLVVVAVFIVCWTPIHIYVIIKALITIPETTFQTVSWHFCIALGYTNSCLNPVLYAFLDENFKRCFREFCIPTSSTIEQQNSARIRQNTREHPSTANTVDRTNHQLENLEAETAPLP
Data set [5] deals with Mu-type opioid receptor (Homo sapiens) (UniProt P35372). As to the kind of experiment: Compound was tested for irreversible antagonist activity at mu receptor by determining by ileal response to morphine after 30 min incubation at 200 nM. The class given is functional.
Chain of Mu-type opioid receptor (Homo sapiens) (P35372 whole entry): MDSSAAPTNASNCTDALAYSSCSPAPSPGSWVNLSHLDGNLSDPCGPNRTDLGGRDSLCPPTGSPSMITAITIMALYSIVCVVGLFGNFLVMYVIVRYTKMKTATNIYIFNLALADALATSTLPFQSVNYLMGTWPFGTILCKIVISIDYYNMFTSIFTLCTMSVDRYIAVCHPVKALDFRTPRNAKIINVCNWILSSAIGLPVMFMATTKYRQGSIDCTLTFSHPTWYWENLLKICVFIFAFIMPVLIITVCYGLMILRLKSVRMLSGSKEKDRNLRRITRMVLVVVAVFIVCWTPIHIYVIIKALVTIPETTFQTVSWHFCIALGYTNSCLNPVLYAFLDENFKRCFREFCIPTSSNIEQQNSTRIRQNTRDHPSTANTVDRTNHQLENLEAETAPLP
Data set [6] has the same target. Description: Irreversible antagonist activity at mu receptor by determining by ileal response to morphine after 30 min incubation at 20 nM. The class given is functional.
For data set [7] the target is unchanged. As to the kind of experiment: Compound was tested for irreversible antagonist activity at mu receptor by determining by MVD response to DADLE after 30 min incubation at 30 nM. The class given is functional.
For data set [8] the target is unchanged. Description: Compound was tested for irreversible antagonist activity at mu receptor by determining by MVD response to morphine after 30 min incubation at 200 nM. Type of data set: functional.
The nature of data set [9]: Compound was tested for irreversible antagonist activity at kappa receptor by determining by ileal response to ethylketazocine after 30 min incubation at 1000 nM. Type of data set: functional.
The target of data set [10] is Kappa-type opioid receptor (Homo sapiens) (UniProt P41145). Description: Irreversible antagonist activity at kappa receptor as ileal response to ethylketazocine after 30 min incubation at 20 nM. The class given is functional.
Chain of Kappa-type opioid receptor (Homo sapiens) (P41145 whole entry): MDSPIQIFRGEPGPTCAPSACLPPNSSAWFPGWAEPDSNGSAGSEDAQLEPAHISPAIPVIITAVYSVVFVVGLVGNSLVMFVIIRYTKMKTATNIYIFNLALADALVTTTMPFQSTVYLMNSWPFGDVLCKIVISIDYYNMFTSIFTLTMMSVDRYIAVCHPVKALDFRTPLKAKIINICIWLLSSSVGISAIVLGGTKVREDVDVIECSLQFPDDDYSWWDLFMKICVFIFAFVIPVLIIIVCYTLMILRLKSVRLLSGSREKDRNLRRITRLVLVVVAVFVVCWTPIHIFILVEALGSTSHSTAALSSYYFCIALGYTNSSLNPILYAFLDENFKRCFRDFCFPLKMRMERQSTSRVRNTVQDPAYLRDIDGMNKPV
A short description of data set [11]: The relative rate (to beta FNA) in the reaction of Michael acceptors with cysteine at pH 7.4 at 25 degree Celsius in the presence of 13 fold excess cysteine was reported for half-life. Type of data set: ADME. In short, it runs like this:
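Reaction with a 13-fold excess of cysteine at pH 7.4, 25 °C under rapid stirring; aliquots quenched by acidification to pH 1 at timed intervals. Remaining compound quantified by reversed-phase HPLC (UV 254 nm, internal standard), four intervals in duplicate. Half-life taken from the slope of log amount remaining vs time; rate expressed relative to β-FNA.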

The species named for data set [12] is Cavia porcellus. As to the kind of experiment: Compound was tested for persistent effect, percent inhibition of twitch that is not reversed by >=20 washings following 30 -min incubation at 200 nM; none. The class given is functional.
The species named for data set [13] is Mus musculus. As to the kind of experiment: The agonist potency was assessed by measuring the inhibition of contraction at a single concentration (200 nM). The class given is functional.
Data set [14] has as its target Kappa-type opioid receptor (Homo sapiens) (UniProt P41145). As to the kind of experiment: Compound was tested for irreversible antagonist activity at kappa receptor by determining by ileal response to ethylketazocine after 30 min incubation at 200 nM. The class given is functional.
The species named for data set [15] is Cavia porcellus. As to the kind of experiment: Compound was tested for persistent effect, percent inhibition of twitch that is not reversed by >=20 washings following 30 -min incubation at 20 nM. The class given is functional.
The species named for data set [16] is Mus musculus. As to the kind of experiment: (§2) The agonist potency was assessed by measuring the inhibition of contraction at a single concentration (200 nM). Type of data set: functional.
For data set [17], the species on record is Mus musculus. As to the kind of experiment: Compound was tested for persistent effect, percent inhibition contraction that is not reversed significantly by >=20 washings following a 30 min incubation at 20 nM. The class given is functional.
In data set [18] the target is Mu-type opioid receptor (Homo sapiens) (UniProt P35372). Description: Compound was tested for irreversible antagonist activity at mu receptor by determining by MVD response to DADLE after 30 min incubation at 10 nM. Type of data set: functional.
Data set [19] shares this target. Description: Compound was tested for irreversible antagonist activity at mu receptor by determining by MVD response to DADLE after 30 min incubation at 20 nM. The class given is functional.
Data set [20] is filed under the species Cavia porcellus. As to the kind of experiment: Evaluated for the inhibition concentration in the guinea pig ileal longitudinal muscle preparation (GPI). The class given is functional, Muscle tissue.
The species named for data set [21] is Cavia porcellus. The description is as §1. Type of data set: functional. The source holds these as a separate data set.
Data set [22] is filed under the species Mus musculus. The description is as §2. The class given is functional. This is another data set of the same source.
For data set [23], the species on record is Mus musculus. As to the kind of experiment: Compound was tested for persistent effect, percent inhibition contraction that is not reversed significantly by >=20 washings following a 30 min incubation at 3 nM. The class given is functional.
For data set [24], the target named is Kappa-type opioid receptor (Homo sapiens) (UniProt P41145). Description: Compound was tested for irreversible antagonist activity at kappa receptor by determining by ileal response to ethylketazocine after 30 min incubation at 10 nM. Type of data set: functional.
The target of data set [25] is Mu-type opioid receptor (Homo sapiens) (UniProt P35372). As to the kind of experiment: Compound was tested for irreversible antagonist activity at mu receptor by determining by ileal response to morphine after 30 min incubation at 10 nM. Type of data set: functional.
The target is the same in data set [26]. As to the kind of experiment: Compound was tested for irreversible antagonist activity at mu receptor by determining by MVD response to DADLE after 30 min incubation at 3 nM. The class given is functional.
Data set [27] shares this target. As to the kind of experiment: Compound was tested for irreversible antagonist activity at mu receptor by determining by ileal response to morphine after 30 min incubation at 20 nM. The class given is functional.
Data set [28] shares this target. Description: Compound was tested for irreversible antagonist activity at mu receptor by determining by MVD response to DADLE after 30 min incubation at […]. The class given is functional.
Data set [29] has the same target. As to the kind of experiment: Compound was tested for irreversible antagonist activity at mu receptor by determining by MVD response to morphine after 30 min incubation at 20 nM. The class given is functional.

Several values for one entry are separate records, joined by “and”; a condition that tells them apart may be missing. Equal entries are not always repeated. Activity calls are given as the source filed them. The rule behind the calls is not given here.

In the data set filed under Cavia porcellus [1], `C=CCN1CCC23c4c5ccc(O)c4OC2[C@H](NC(=O)/C=C/C(=O)OC)CCC3(O)C1C5` (some centres undefined) had a Potency of 5.8. In the data set filed under Cavia porcellus [2], the Inhibition (in general, the drop in the measured response relative to a control, in per cent) is 40%. In addition, the Agonist potency in the data set filed under Mus musculus [3] was found to be 34. The Ratio turned out to be 1.1 in data set [4]; 6.4 in data set [5]; 2.2 in data set [6]; 1.7 in [7]; 4 in data set [8]; 1.9 in data set [9]. In addition, the Ratio in [10] turned out to be 1.

Take `C=C(Cl)C(=O)N[C@@H]1CCC2(O)C3Cc4ccc(O)c5c4C2(CCN3CC2CC2)C1O5` (some centres undefined): in data set [11], the Relative rate stood at 0.4. The compound also gave a Potency in the data set listed under Cavia porcellus [1] of 1.1. In addition, the inhibition (usually the relative decrease from the control value, in per cent) in the data set filed under Cavia porcellus [12] was “inactive”. Further, the Agonist potency in the data set listed under Mus musculus [13] stood at 44. In addition, the Ratio stood at 0.88 in [14]; 1.6 in [4]; 13.4 in [6]; 6 in data set [8]; 0.93 in data set [10].

The compound `O=C(N[C@@H]1CCC2(O)C3Cc4ccc(O)c5c4C2(CCN3CC2CC2)C1O5)C(=O)c1ccccc1` (some centres undefined) displayed a Potency in the data set listed under Cavia porcellus [1] of 24. Besides, the Inhibition is 22% in the data set filed under Cavia porcellus [15] and 44% in the data set filed under Mus musculus [17]. The same compound displayed an Agonist potency in the data set listed under Mus musculus [16] of 51. The Ratio was 0.56 in data set [18]; 0.87 in [4]; 1.48 in data set [6]; 0.51 in data set [19]; 6.5 in data set [8]; 0.93 in data set [10].

On to “6beta-[(Chloromercuri)acetamido]-17-(cyclopropyl-methyl)-4,5alpha-epoxy-3,14-duhydroxymorphinan Methanesulphonate [listing 1 of 2 here]”, for which the half-maximal inhibitory concentration (IC50) (as a rule, the midpoint of a concentration-inhibition curve) in the data set listed under Cavia porcellus [20] is 0.3 µM.

For `COC(=O)C=CC(=O)N[C@@H]1CCC2(O)C3Cc4ccc(O)c5c4C2(CCN3CC2CC2)C1O5` (some centres undefined), the Relative rate in [11] turned out to be 0.5.

In the case of “6beta-[(Chloromercuri)acetamido]-17-(cyclopropyl-methyl)-4,5alpha-epoxy-3,14-duhydroxymorphinan Methanesulphonate [listing 2 of 2 here]”, the values for the Potency in the data set listed under Cavia porcellus [1] (Muscle tissue) and in the data set filed under Mus musculus [22] were 50 and 0.054 µM, respectively. Moreover, the inhibition in the data set filed under Cavia porcellus [21] was found to be 26%; in the data set filed under Mus musculus [23], 20%. Besides, the Ratio in data set [24] is 0.74; in data set [14], 1.3; in [4] it was 2.6 and 0.9; in [25], 0.75; in [5] it was 4.2; in data set [26], 1.1. The results for the Ratio in data set [8], in data set [27] and in data set [10] were 0.57, 1.2 and 1, respectively.

Regarding `CCOc1ccc2c(c1)C1(C)CCN(CC3CC3)C(C2=O)C1C` (centres undefined) [ETHYLKETAZOCINE], the half-maximal inhibitory concentration (IC50) in the data set listed under Cavia porcellus [20] (Cavia porcellus, Muscle tissue) worked out at 0.00973 µM.

In the data set filed under Cavia porcellus [1], `C#CC(=O)N[C@@H]1CCC2(O)C3Cc4ccc(O)c5c4C2(CCN3CC2CC2)C1O5` (some centres undefined) returned a Potency of 56. The Inhibition in the data set filed under Cavia porcellus [15] was found to be 53%; in the data set listed under Mus musculus [17], 50%. The Ratio in [4] was determined as 1.3; in data set [6], 2.6; in data set [19], 1.06; in data set [28], 1.5; in [29] it was 5; in data set [10], 0.84.

The values above are taken from ChEMBL document CHEMBL1122615, “Design and synthesis of naltrexone-derived affinity labels with nonequilibrium opioid agonist and antagonist activities. Evidence for the existence of different mu receptor subtypes in different tissues” (J Med Chem, 1984).
